Source: PubChem BioAssay AID617 (SRMLSC, 2007)

Test system: E. coli BW25113 ΔtolC growth inhibition, OD615
Assay: growth inhibitors of E. coli tolC mutant, dose response, strain BW25113 ΔtolC::kan (AID 617)
Procedure, shortened: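 system = E. coli BW25113 tolC deletion strain (ΔtolC::kan), whole bacterial cells | technique = optical density (absorbance) at 615 nm | dosing = compounds in serially diluted dose-response series | times = bacterial growth with compound for 20 h, 37 °C | evaluation = growth-inhibition IC50 from four-parameter logistic curve, bounds set to 0% and 100%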

First: COc1ccccc1OCCSc1nnnn1-c1ccc(C)cc1
Second: CCC(Sc1nnnn1-c1ccccc1)C(=O)Nc1nc2ccccc2s1 (configuration not stated)
The IC50 of the first is 3.5-fold higher: 18.9 µM for the first, 5.44 µM for the second. The second is the more potent here.

Compared with `Cc1csc(NC(=O)c2cccc(Cn3nc(C)c(Br)c3C)c2)n1`, `CCOC(=O)c1cnc(-n2nc(C)cc2C)nc1NC(C)c1ccccc1` (configuration not stated) is 3.7-fold lower in IC50: 10.3 µM for the first, 2.76 µM for the second. The second is the more potent here.

`FC(F)(F)c1cccc(N2CCN(c3nnnn3-c3ccccc3)CC2)c1` and `Cn1c(C(=O)N2CCN(c3cccc(C(F)(F)F)c3)CC2)cc2sccc21` are within 1.5-fold of each other in IC50: 20.8 µM for the first, 15.4 µM for the second.

Compared with `O=C(Nc1nnc(-c2ccc3c(c2)CCCC3)o1)C1COc2ccccc2O1` (configuration not stated), `O=C(Nc1nnc(-c2ccccc2)o1)c1nc2ccccc2s1` is 3-fold higher in IC50: 0.45 µM for the first, 1.34 µM for the second. The first is the more potent here.

Going from `c1ccc(CCc2ccccc2-c2nc(-c3cccnc3)no2)cc1` to `Fc1ccc(-n2c(Cc3ccccc3)nnc2SCc2nc(-c3cccs3)no2)cc1`, the IC50 rises from 11.9 µM to 19.1 µM (1.6-fold).

`O=C(c1ccco1)N1CCN(c2ncnc3c2[nH]c2ccc(Br)cc23)CC1` and `c1ccc(N2CCN(c3ncnc4c3oc3ccccc34)CC2)cc1` are within 1.5-fold of each other in IC50: 44.5 µM for the first, 40.5 µM for the second.

Going from `CCCCCCn1c(N2CCN(c3ccccc3)CC2)nc2c1c(=O)n(C)c(=O)n2C` to `CCCCCn1c(N2CCC(Cc3ccccc3)CC2)nc2c1c(=O)[nH]c(=O)n2C`, the IC50 falls from 10.1 µM to 6.18 µM (1.6-fold).

`CCCn1c(SCC(=O)Nc2ccccc2N2CCCCC2)nc2c1c(=O)n(C)c(=O)n2C` and `CCc1nc(N2CCCCC2)c2oc3ccccc3c2n1` are within 1.5-fold of each other in IC50: 11.7 µM for the first, 16.2 µM for the second.

First: O=C(Nc1cccc(-c2nnc(-c3ccccc3)o2)c1)c1ccc(Br)o1
Second: O=C(Nc1nnc(-c2ccccc2Cl)o1)c1cccnc1
The IC50 of the first is 2.9-fold lower: 5.69 µM for the first, 16.7 µM for the second.

Compared with `O=C(Nc1nccs1)C(NS(=O)(=O)c1ccc(Br)s1)c1ccccc1` (configuration not stated), `COc1ccc2nc(NC(=O)C3CCCN(S(=O)(=O)c4cccs4)C3)sc2c1` (configuration not stated) is 2-fold higher in IC50: 12.8 µM for the first, 26 µM for the second.

Compared with `CC1CCN(S(=O)(=O)c2cccc(C(=O)NCc3cccs3)c2)CC1`, `C=CCn1cc(C(=O)NCc2ccco2)c(=O)c2cc(S(=O)(=O)N3CCCCCC3)ccc21` is 2.1-fold lower in IC50: 33.4 µM for the first, 16.1 µM for the second. The second is the more potent here.

First: CCOc1ccc(Nc2cc(C)nc(-n3nc(C)cc3C)n2)cc1
Second: COc1ccc(Nc2nc(N3CCCC3)c3ccccc3n2)cc1
The IC50 of the first is 4.4-fold lower: 4.19 µM for the first, 18.3 µM for the second. The first is the more potent here.

`COc1ccc(-n2c(COc3ccccc3)nnc2SCc2ccc(C#N)cc2)cc1` and `CCCCOc1ccc(S(=O)(=O)n2c(C)nc3ccccc32)cc1` are within 1.5-fold of each other in IC50: 14.2 µM for the first, 11.4 µM for the second.

First: O=C(Cc1ccccc1)Nc1ccccc1N1CCN(c2ccccc2)CC1
Second: O=C(COc1ccc2ccccc2c1Br)N1CCN(c2ccccn2)CC1
The IC50 of the first is 6.1-fold higher: 64.5 µM for the first, 10.5 µM for the second.

First: CC(C)C[C@H](NC(=O)OC(C)(C)C)c1nnc(SCc2cccc(F)c2)o1
Second: COc1ccccc1N1CCN(C(c2ccccc2Cl)c2nnnn2C(C)(C)C)CC1 (configuration not stated)
The IC50 of the first is 2.3-fold lower: 11.9 µM for the first, 27.6 µM for the second.

`O=C(NCc1ccco1)C(c1cccs1)N(C(=O)C1COc2ccccc2O1)c1cccc(O)c1` (configuration not stated) and `CCCCn1nc(NC(=O)c2cccs2)c2cc3ccccc3nc21` are within 1.5-fold of each other in IC50: 11.8 µM for the first, 8.28 µM for the second.

Going from `CCc1cc(C(=O)Cc2ccc(F)cc2)c(O)cc1O` to `CCc1cc2c3c(c(=O)oc2cc1O)CCCC3`, the IC50 rises from 7.76 µM to 33 µM (4.3-fold). The first is the more potent here.

`COc1c(C)cc(Br)cc1C(=O)Nc1cccc(NC(=O)c2ccco2)c1` and `Cc1ccc2oc(C(=O)NCc3ccc4c(c3)OCO4)c(C)c2c1` are within 1.5-fold of each other in IC50: 7.48 µM for the first, 11.1 µM for the second.

Compared with `Cc1nc(N2CCN(Cc3ccc4c(c3)OCO4)CC2)c2oc3ccccc3c2n1`, `Cc1ccccc1S(=O)(=O)Cc1ccc(C(=O)N2CCN(c3cccc(C)c3C)CC2)o1` is 2.7-fold higher in IC50: 11.6 µM for the first, 30.8 µM for the second. The first is the more potent here.

First: CCCSc1oc(-c2ccco2)nc1S(=O)(=O)c1ccccc1
Second: Cn1c(CSc2nc3ccccc3s2)nc2ccccc21
The IC50 of the first is 2.3-fold lower: 9.73 µM for the first, 22.4 µM for the second.

`C/C(CCc1oc2ccccc2c1-c1ccc(C)o1)=N/O` and `Oc1ccc2c(c1)oc1cc(O)ccc12` are within 1.5-fold of each other in IC50: 14.2 µM for the first, 16.6 µM for the second.

Going from `Cc1ccc(C)n1-n1c(C)nc2sc3c(c2c1=O)CCCCC3` to `Cc1[nH]n2c(=O)c3c(nc2c1-c1ccc(Cl)cc1)CCC3`, the IC50 falls from 69.2 µM to 4.09 µM (17-fold).

`CCNc1nc(NC(C)C)nc(N(C#N)CCOc2ccc(Cl)cc2Cl)n1` and `O=C(Nc1cnn(Cc2ccc(Cl)cc2Cl)c1)c1noc2c1CCCC2` are within 1.5-fold of each other in IC50: 6.64 µM for the first, 8.39 µM for the second.

`CC(C)(C)n1nnnc1C(c1cccs1)N1CCCc2ccccc21` (configuration not stated) and `O=C(Nc1ccc(S(=O)(=O)N2CCCc3ccccc32)cc1)C1CCCO1` (configuration not stated) are within 1.5-fold of each other in IC50: 13.6 µM for the first, 19.6 µM for the second.

Going from `COc1cc2c(C#N)c(N3CCc4ccccc4C3)nc(N)c2c(N)n1` to `Cc1cccc(-n2ncc3c(N4CC(C)CC(C)C4)ncnc32)c1` (configuration not stated), the IC50 falls from 23.5 µM to 12.2 µM (1.9-fold). The second is the more potent here.

Compared with `Cc1ccc(Cl)cc1N1CCN(C(=O)CCS(=O)(=O)c2cccc3nonc23)CC1`, `N#Cc1nc(COc2ccc(Cl)cc2)oc1N1CCCCCC1` is 5.1-fold lower in IC50: 44 µM for the first, 8.68 µM for the second.

First: O=S1(=O)Nc2c(ccc3cccnc23)-c2ccccc21
Second: CCCCOc1ccc(S(=O)(=O)Nc2cc(OC)ccc2OC)cc1
The IC50 of the first is 13-fold lower: 1.31 µM for the first, 16.8 µM for the second. The first is the more potent here.

Compared with `CC1=C(C(=O)OC2CCCCCC2)C(c2ccc(C)o2)C2=C(CCCC2=O)N1` (configuration not stated), `COC(=O)CSc1nc(N2CCCCC2)c2c(c1C#N)CCCC2` is 2-fold higher in IC50: 6.35 µM for the first, 12.6 µM for the second. The first is the more potent here.

Molecule `COC(=O)c1[nH]c2cccc(OC)c2c1NC(=O)CN1CC2(C)CC1CC(C)(C)C2` (configuration not stated) has an IC50 of 38.8 µM.
